# Calls of active or inactive are those of the source. The rule behind the calls is not given here.
# Tests used:
# CCRF-CEM = test: Growth inhibition of human CCRF-CEM cells; assay type: functional
# Procedure, shortened: (§1)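 NCI-60 cell lines grown in RPMI 1640 with 5% FBS and 2 mM L-glutamine, plated at 5,000–40,000 cells/well and preincubated 24 h. Time-zero plates were TCA-fixed. Drug was given at five concentrations (10-fold or ½-log dilutions from DMSO stock) for 48 h at 37°C. Cells were TCA-fixed, stained with SRB, and read at 515 nm. GI50 is where [(Ti−Tz)/(C−Tz)]×100 = 50.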
# HL-60(TB) = test: Growth inhibition of human HL-60(TB) cells; assay type: functional; procedure, shortened: as §1
# K562 = test: Growth inhibition of human K562 cells; assay type: functional; procedure, shortened: as §1
# MOLT-4 = test: Growth inhibition of human MOLT4 cells; assay type: functional; procedure, shortened: as §1
# [1] = Growth inhibition of human […] cells; assay type: functional; procedure, shortened: as §1
# SR = test: Growth inhibition of human SR cells; assay type: functional
# Procedure, shortened: (§2)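 NCI-60 panel SRB assay. Cells in RPMI 1640 with 5% FBS and 2 mM L-glutamine, plated at 5,000-40,000 cells/well and grown 24 h before dosing; time-zero plates TCA-fixed. Five concentrations (10-fold or ½ log dilutions, from DMSO stock) applied for 48 h at 37°C. TCA fixation (16% final for suspension cells), SRB stain, absorbance 515 nm; GI50 from net protein increase versus control.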
# A549 = test: Growth inhibition of human A549 cells; assay type: functional; procedure, shortened: as §1
# EKVX = test: Growth inhibition of human EKVX cells; assay type: functional; procedure, shortened: as §1
# HOP-62 = test: Growth inhibition of human HOP62 cells; assay type: functional; procedure, shortened: as §1
# HOP-92 = test: Growth inhibition of human HOP92 cells; assay type: functional; procedure, shortened: as §1
# NCI-H226 = test: Growth inhibition of human NCI-H226 cells; assay type: functional; procedure, shortened: as §1
# NCI-H23 = test: Growth inhibition of human NCI-H23 cells; assay type: functional; procedure, shortened: as §1
# NCI-H322M = test: Growth inhibition of human NCI-H322M cells; assay type: functional; procedure, shortened: as §1
# NCI-H460 [2] = test: Growth inhibition of human NCI-H460 cells; assay type: functional; procedure, shortened: as §1
# NCI-H522 = test: Growth inhibition of human NCI-H522 cells; assay type: functional; procedure, shortened: as §1
# COLO 205 = test: Growth inhibition of human COLO205 cells; assay type: functional; procedure, shortened: as §1
# HCC 2998 = test: Growth inhibition of human HCC2998 cells; assay type: functional; procedure, shortened: as §1
# HCT-116 = test: Growth inhibition of human HCT116 cells; assay type: functional; procedure, shortened: as §1
# HCT-15 = test: Growth inhibition of human HCT15 cells; assay type: functional; procedure, shortened: as §1
# HT-29 = test: Growth inhibition of human HT-29 cells; assay type: functional; procedure, shortened: as §1
# KM12 = test: Growth inhibition of human KM12 cells; assay type: functional; procedure, shortened: as §1
# SW-620 = test: Growth inhibition of human SW620 cells; assay type: functional; procedure, shortened: as §2
# SF-268 = test: Growth inhibition of human SF268 cells; assay type: functional; procedure, shortened: as §1
# SF-295 = test: Growth inhibition of human SF295 cells; assay type: functional; procedure, shortened: as §1
# SF-539 = test: Growth inhibition of human SF539 cells; assay type: functional; procedure, shortened: as §1
# SNB-19 = test: Growth inhibition of human SNB19 cells; assay type: functional; procedure, shortened: as §2
# SNB-75 = test: Growth inhibition of human SNB75 cells; assay type: functional; procedure, shortened: as §2
# U-251 = test: Growth inhibition of human U251 cells; assay type: functional; procedure, shortened: as §2
# M14 = test: Growth inhibition of human M14 cells; assay type: functional; procedure, shortened: as §1
# Malme-3M = test: Growth inhibition of human MALME-3M cells; assay type: functional; procedure, shortened: as §1
# SK-MEL-2 = test: Growth inhibition of human SK-MEL-2 cells; assay type: functional; procedure, shortened: as §1
# SK-MEL-28 = test: Growth inhibition of human SK-MEL-28 cells; assay type: functional; procedure, shortened: as §2
# SK-MEL-5 = test: Growth inhibition of human SK-MEL-5 cells; assay type: functional; procedure, shortened: as §2
# UACC-257 = test: Growth inhibition of human UACC257 cells; assay type: functional; procedure, shortened: as §2
# UACC-62 = test: Growth inhibition of human UACC62 cells; assay type: functional; procedure, shortened: as §2
# IGROV-1 = test: Growth inhibition of human IGROV1 cells; assay type: functional; procedure, shortened: as §1
# OVCAR-3 = test: Growth inhibition of human OVCAR3 cells; assay type: functional; procedure, shortened: as §1
# OVCAR-4 = test: Growth inhibition of human OVCAR4 cells; assay type: functional; procedure, shortened: as §1
# OVCAR-5 = test: Growth inhibition of human OVCAR5 cells; assay type: functional; procedure, shortened: as §1
# OVCAR-8 = test: Growth inhibition of human OVCAR8 cells; assay type: functional; procedure, shortened: as §1
# SK-OV-3 = test: Growth inhibition of human SKOV3 cells; assay type: functional; procedure, shortened: as §2
# 786-0 = test: Growth inhibition of human 786-0 cells; assay type: functional; procedure, shortened: as §1
# A498 = test: Growth inhibition of human A498 cells; assay type: functional; procedure, shortened: as §1
# ACHN = test: Growth inhibition of human ACHN cells; assay type: functional; procedure, shortened: as §1
# CAKI-1 = test: Growth inhibition of human Caki1 cells; assay type: functional; procedure, shortened: as §1
# RXF 393 = test: Growth inhibition of human RXF393 cells; assay type: functional; procedure, shortened: as §1
# SN12C = test: Growth inhibition of human SN12C cells; assay type: functional; procedure, shortened: as §2
# TK-10 = test: Growth inhibition of human TK10 cells; assay type: functional; procedure, shortened: as §2
# UO-31 = test: Growth inhibition of human UO31 cells; assay type: functional; procedure, shortened: as §2
# PC-3 = test: Growth inhibition of human PC3 cells; assay type: functional; procedure, shortened: as §1
# DU-145 = test: Growth inhibition of human DU145 cells; assay type: functional; procedure, shortened: as §1
# MCF7 = test: Growth inhibition of human MCF7 cells; assay type: functional; procedure, shortened: as §1
# NCI/ADR-RES = test: Growth inhibition of human NCI/ADR-RES cells; assay type: functional; procedure, shortened: as §1
# MDA-MB-231 = test: Growth inhibition of human MDA-MB-231 cells; assay type: functional; procedure, shortened: as §1
# [3] = Growth inhibition of human Hs 578T cells; assay type: functional; procedure, shortened: as §1
# MDA-MB-435 = test: Growth inhibition of human MDA-MB-435 cells; assay type: functional; procedure, shortened: as §1
# MDA-N = test: Growth inhibition of human MDA-N cells; assay type: functional; procedure, shortened: as §1
# BT-549 = test: Growth inhibition of human BT549 cells; assay type: functional; procedure, shortened: as §1
# T47D = test: Growth inhibition of human T47D cells; assay type: functional; procedure, shortened: as §2
# [4] = Growth inhibition of human NCI60 cells; assay type: functional; procedure, shortened: as §1
# NCI-H460 [5] = test: Cytotoxicity against human NCI-H460 cells assessed as cell death at 50 nM after 12 hrs by Hoechst-33342 staining and propidium iodide staining; assay type: functional, cell-based; conditions: NCI-H460, 12 h
# Procedure, shortened: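 NCI-H460 cells were seeded at 50,000 cells/well for 12 h, then exposed 12 h in serum-free medium (DMSO <0.1%). Cells were stained with Hoechst 33342 (10 µg/ml) and propidium iodide (20 µg/ml) for 30 min at 37°C. Condensed or fragmented nuclei were scored by fluorescence microscopy, and apoptotic index = apoptotic/total nuclei ×100. Duplicate wells, ≥3 runs (N = 6).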
# NCI-H460 [6] = test: Induction of apoptosis human NCI-H460 cells assessed as cellular degradation at 50 nM after 12 hrs by Hoechst-33342 staining; assay type: functional
# Procedure, shortened: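 NCI-H460 seeded 50,000 cells/well for 12 h, then exposed 12 h in serum-free medium (DMSO <0.1%). Stained 30 min at 37°C with 10 µg/ml Hoechst 33342 plus 20 µg/ml propidium iodide. Condensed or fragmented nuclei scored by fluorescence microscopy; apoptotic index = apoptotic/total nuclei ×100. 2 replicate wells, ≥3 runs (N = 6).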
# LOX IMVI = test: Growth inhibition of human LOXIMVI cells; assay type: functional; procedure, shortened: as §1
structure (smiles),measurement,setting,value
C[C@@H]1O[C@@H](O[C@H]2CC[C@@]3(C)[C@H](CC[C@@H]4[C@@H]3CC[C@]3(C)[C@@H](C5=CC(=O)OC5)CC[C@]43O)C2)[C@H](O)[C@H](O)[C@H]1O,GI50,CCRF-CEM,< 10 nM
same,GI50,HL-60(TB),< 10 nM
same,GI50,K562,< 10 nM
same,GI50,MOLT-4,< 10 nM
same,GI50,[1],< 10 nM
same,GI50,SR,< 10 nM
same,GI50,A549,< 10 nM
same,GI50,EKVX,< 10 nM
same,GI50,HOP-62,< 10 nM
same,GI50,HOP-92,< 10 nM
same,GI50,NCI-H226,< 10 nM
same,GI50,NCI-H23,< 10 nM
same,GI50,NCI-H322M,< 10 nM
same,GI50,NCI-H460 [2],< 10 nM
same,GI50,NCI-H522,< 10 nM
same,GI50,COLO 205,< 10 nM
same,GI50,HCC 2998,< 10 nM
same,GI50,HCT-116,< 10 nM
same,GI50,HCT-15,< 10 nM
same,GI50,HT-29,< 10 nM
same,GI50,KM12,< 10 nM
same,GI50,SW-620,< 10 nM
same,GI50,SF-268,< 10 nM
same,GI50,SF-295,< 10 nM
same,GI50,SF-539,< 10 nM
same,GI50,SNB-19,< 10 nM
same,GI50,SNB-75,< 10 nM
same,GI50,U-251,< 10 nM
same,GI50,M14,< 10 nM
same,GI50,Malme-3M,< 10 nM
same,GI50,SK-MEL-2,< 10 nM
same,GI50,SK-MEL-28,< 10 nM
same,GI50,SK-MEL-5,< 10 nM
same,GI50,UACC-257,< 10 nM
same,GI50,UACC-62,< 10 nM
same,GI50,IGROV-1,< 10 nM
same,GI50,OVCAR-3,< 10 nM
same,GI50,OVCAR-4,< 10 nM
same,GI50,OVCAR-5,< 10 nM
same,GI50,OVCAR-8,< 10 nM
same,GI50,SK-OV-3,< 10 nM
same,GI50,786-0,< 10 nM
same,GI50,A498,< 10 nM
same,GI50,ACHN,< 10 nM
same,GI50,CAKI-1,< 10 nM
same,GI50,RXF 393,< 10 nM
same,GI50,SN12C,< 10 nM
same,GI50,TK-10,< 10 nM
same,GI50,UO-31,< 10 nM
same,GI50,PC-3,< 10 nM
same,GI50,DU-145,< 10 nM
same,GI50,MCF7,< 10 nM
same,GI50,NCI/ADR-RES,< 10 nM
same,GI50,MDA-MB-231,< 10 nM
same,GI50,[3],< 10 nM
same,GI50,MDA-MB-435,< 10 nM
same,GI50,MDA-N,< 10 nM
same,GI50,BT-549,< 10 nM
same,GI50,T47D,< 10 nM
same,GI50,[4],1 nM
same,IC50,NCI-H460 [5],46.7 nM
same,Activity,NCI-H460 [6],Active
same,Activity,NCI-H460 [6]; record 2,45.8%
same,GI50,LOX IMVI,< 10 nM
